Calls of active or inactive are those of the source. The rule behind the calls is not given here.
How the values were obtained:
Format in all cases: functional, cell-based
[1] = Activation of human BM2a.3 cells co-cultured with CD1d-expressing U937 cells assessed as IFN-gamma release after 16 hrs by ELISA; conditions: U-937
How it was run: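 Human iNKT clone BM2a.3 (2.5×10^4) co-cultured with 2.5×10^4 U937 cells and a range of lipid concentrations; cytokines in culture supernatants measured by ELISA after 16 h.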

DN32 = assay: Activation of mouse DN32 cells in co-cultured with plate bound antigen presenting cell free CD1d-FC fusion protein assessed as IL-2 release after 16 hrs by ELISA
How it was run: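 Plate-bound murine recombinant CD1d-Fc fusion protein loaded with lipid for 16 h, then washed; 5×10^4 iNKT hybridoma cells added per well, with no APC. Cytokines in culture supernatants measured by ELISA.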

RAW [2] = assay: Activation of mouse DN32 cells co-cultured with CD1d-transfected RAW cells assessed as IL-2 release at 100 ng/ml pulsed for 3 hrs and then fixed measured after 16 hrs by ELISA
How it was run: (§1)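 CD1d-transfected RAW cells were handled in one of two orders. In one, they were pulsed with 100 ng/ml lipid for 3 h, washed, then fixed with glutaraldehyde. In the other, they were fixed first, then pulsed for 3 h. 10^5 APC were co-cultured with 10^5 iNKT hybridoma cells for 16 h, and supernatant cytokines were measured by ELISA.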

RAW [3] = assay: Activation of mouse DN32 cells in co-cultured with CD1d-transfected RAW cells assessed as IL-2 release after 16 hrs by ELISA
How it was run: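 Mouse iNKT hybridoma DN32 (5×10^4) co-cultured with 5×10^4 RAW cells, CD1d-transfected or untransfected, across a range of lipid concentrations; supernatant cytokines measured by ELISA at 16 h.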

RAW [4] = assay: Activation of mouse DN32 cells co-cultured with CD1d-transfected RAW cells assessed as IL-2 release at 100 ng/ml fixed and then pulsed for 3 hrs measured after 16 hrs by ELISA; how it was run: as §1

Row | Structure (SMILES) | Activity [1] | Activity (DN32) | Activity (RAW [2]) | Activity (RAW [3]) | Activity (RAW [4])
1 | CCCCCCCCCCCCCCCCCCCCCCCCCC(=O)N[C@@H](CO[C@H]1O[C@H](CO)[C@H](O)[C@H](O)[C@H]1O[C@H]1O[C@H](CO)[C@H](O)[C@H](O)[C@H]1O)[C@H](O)[C@H](O)CCCCCCCCCCCCCC | Active | inactive | Active | Active | inactive
2 | CCCCCCCCCCCCCCCCCCCCCCCCCC(=O)N[C@@H](CO[C@H]1O[C@H](CO)[C@H](O)[C@H](O)[C@H]1O)[C@H](O)[C@H](O)CCCCCCCCCCCCCC | Active | Active | Active | Active | Active

Source: ChEMBL document CHEMBL1153633, “Synthesis and biological activity of alpha-galactosyl ceramide KRN7000 and galactosyl (alpha1-->2) galactosyl ceramide” (Bioorg Med Chem Lett, 2009)
